Test results taken from ChEMBL document CHEMBL1150793, “In vitro susceptibilities of 217 clinical isolates of zygomycetes to conventional and new antifungal agents” (2007).
Values after ≈ are worked out from the molar mass of the structure shown. Active and inactive are the calls of the source. The calls are words filed in the database; no cut-off is given here.

What was measured:
Rhizopus [1] = assay: Antimicrobial activity against Rhizopus sp. after 24 hrs; format: functional
In short: (§1)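 Broth microdilution of clinical isolates following CLSI M38-A for filamentous fungi. The polyene and echinocandin agents were tested in antibiotic medium 3, and the other agents in RPMI 1640. Plates were incubated 24 h at 35°C and end points read visually. The echinocandin end point was the minimal effective concentration (MEC); the others were MICs.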

Rhizopus arrhizus [2] = assay: Antimicrobial activity against Rhizopus arrhizus after 24 hrs; format: functional
In short: (§2)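 Clinical zygomycete isolates tested by broth microdilution in microtiter format, in essential agreement with CLSI M38-A for filamentous fungi. The polyene and echinocandin were tested in antibiotic medium 3, and the other agents in RPMI 1640. Plates were incubated for 24 h at 35°C, and end points were read visually. The echinocandin end point was taken as the minimal effective concentration.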

[3] = test system: Rhizopus microsporus var. rhizopodiformis; assay: Antimicrobial activity against Rhizopus microsporus var. rhizopodiformis after 24 hrs; format: functional; in short: as §1
Mucor [4] = assay: Antimicrobial activity against Mucor sp. after 24 hrs; format: functional; in short: as §1
Absidia [5] = assay: Antimicrobial activity against Absidia sp. after 24 hrs; format: functional, organism-based; in short: as §2
Mucor circinelloides [6] = assay: Antimicrobial activity against Mucor circinelloides after 24 hrs; format: functional; in short: as §2
Rhizomucor [7] = assay: Antimicrobial activity against Rhizomucor sp. after 24 hrs; format: functional; in short: as §2
Lichtheimia corymbifera [8] = assay: Antimicrobial activity against Absidia corymbifera after 24 hrs; format: functional; in short: as §2
Cunninghamella [9] = assay: Antimicrobial activity against Cunninghamella sp. after 24 hrs; format: functional; in short: as §2
Apophysomyces elegans [10] = assay: Antimicrobial activity against Apophysomyces elegans after 24 hrs; format: functional; in short: as §2
Rhizopus [11] = assay: Antimicrobial activity against Rhizopus sp. assessed as percent of susceptible isolates after 24 hrs; format: functional
Rhizopus arrhizus [12] = assay: Antimicrobial activity against Rhizopus arrhizus assessed as percent of susceptible isolates after 24 hrs; format: functional
[13] = test system: Rhizopus microsporus var. rhizopodiformis; assay: Antimicrobial activity against Rhizopus microsporus var. rhizopodiformis assessed as percent of susceptible isolates after 24 hrs; format: functional
[14] = test system: Rhizopus microsporus var. microsporus; assay: Antimicrobial activity against Rhizopus microsporus var. microsporus assessed as percent of susceptible isolates after 24 hrs; format: functional
Mucor [15] = assay: Antimicrobial activity against Mucor sp. after assessed as percent of susceptible isolates after 24 hrs; format: functional
Mucor circinelloides [16] = assay: Antimicrobial activity against Mucor circinelloides assessed as percent of susceptible isolates after 24 hrs; format: functional
Rhizomucor [17] = assay: Antimicrobial activity against Rhizomucor sp. assessed as percent of susceptible isolates after 24 hrs; format: functional
Absidia [18] = assay: Antimicrobial activity against Absidia sp. assessed as percent of susceptible isolates after 24 hrs; format: functional
Lichtheimia corymbifera [19] = assay: Antimicrobial activity against Absidia corymbifera assessed as percent of susceptible isolates after 24 hrs; format: functional
Cunninghamella [20] = assay: Antimicrobial activity against Cunninghamella sp. assessed as percent of susceptible isolates after 24 hrs; format: functional
Apophysomyces elegans [21] = assay: Antimicrobial activity against Apophysomyces elegans assessed as percent of susceptible isolates after 24 hrs; format: functional

Structure (SMILES) | MIC50 (Rhizopus [1]) [µg/mL] | MIC90 (Rhizopus [1]) [µg/mL] | MIC50 (Rhizopus arrhizus [2]) [µg/mL] | MIC50 [3] [µg/mL] | MIC50 (Mucor [4]) [µg/mL] | MIC90 (Mucor [4]) [µg/mL] | Activity (Absidia [5]) | Activity (Rhizopus [11]) [%] | Activity (Rhizopus arrhizus [12]) [%] | Activity [13] [%] | Activity (Mucor [15]) [%] | Activity (Mucor circinelloides [16]) [%] | Activity (Rhizomucor [17]) [%] | Activity (Absidia [18]) [%] | Activity (Lichtheimia corymbifera [19]) [%] | Activity (Cunninghamella [20]) [%] | Activity (Apophysomyces elegans [21]) [%] | Activity (Mucor circinelloides [6]) | Activity (Rhizomucor [7]) | Activity (Lichtheimia corymbifera [8]) | further results
C[C@@H]1[C@H](O)[C@@H](C)/C=C/C=C/C=C/C=C/C=C/C=C/C=C/[C@H](O[C@@H]2O[C@H](C)[C@@H](O)[C@H](N)[C@@H]2O)C[C@@H]2O[C@](O)(C[C@@H](O)C[C@@H](O)[C@H](O)CC[C@@H](O)C[C@@H](O)CC(=O)O[C@H]1C)C[C@H](O)[C@H]2C(=O)O [AMPHOTERICIN B] | 0.25 (≈ 0.271 µM) | 0.5 (≈ 0.541 µM) | 0.25 (≈ 0.271 µM) | 0.25 (≈ 0.271 µM) | 0.25 (≈ 0.271 µM) | 0.5 (≈ 0.541 µM) | inactive | 100 | 100 | 100 | 94 | 100 | 100 | 100 | 100 | 63 | 100 | – | – | – | MIC90 (Rhizopus arrhizus [2]): 0.25 µg/mL (≈ 0.271 µM); MIC90 [3]: 0.25 µg/mL (≈ 0.271 µM); MIC50 (Mucor circinelloides [6]): 0.25 µg/mL (≈ 0.271 µM); MIC50 (Rhizomucor [7]): 0.125 µg/mL (≈ 0.135 µM); MIC50 (Lichtheimia corymbifera [8]): 0.25 µg/mL (≈ 0.271 µM); MIC50 (Cunninghamella [9]): 1 µg/mL (≈ 1.08 µM); MIC50 (Apophysomyces elegans [10]): 0.125 µg/mL (≈ 0.135 µM); Activity [14]: 100%
CC[C@H](C)C[C@H](C)CCCCCCCCC(=O)N[C@H]1C[C@@H](O)[C@@H](NCCN)NC(=O)[C@@H]2[C@@H](O)CCN2C(=O)[C@H]([C@H](O)CCN)NC(=O)[C@H]([C@H](O)[C@@H](O)c2ccc(O)cc2)NC(=O)[C@@H]2C[C@@H](O)CN2C(=O)[C@H]([C@@H](C)O)NC1=O [CASPOFUNGIN] | > 16 | > 16 | > 16 | > 16 | > 16 | > 16 | inactive | 0 | 0 | 0 | 0 | 0 | 0 | 0 | 0 | 0 | 0 | inactive | inactive | inactive | Activity (Cunninghamella [9]): inactive; Activity (Apophysomyces elegans [10]): inactive
OC(Cn1cncn1)(Cn1cncn1)c1ccc(F)cc1F [FLUCONAZOLE] | > 64 | > 64 | – | – | > 64 | – | inactive | 0 | 0 | 0 | 0 | 0 | 0 | – | – | 0 | 0 | inactive | inactive | inactive | Activity (Rhizopus arrhizus [2]): inactive; Antimicrobial activity [3]: inactive; Activity (Cunninghamella [9]): inactive; Activity (Apophysomyces elegans [10]): inactive
Nc1nc(=O)[nH]cc1F [FLUCYTOSINE] | – | – | – | – | > 64 | – | – | 0 | 0 | 0 | 0 | 0 | – | – | – | 0 | – | inactive | – | – | Activity (Rhizopus [1]): inactive; Activity (Rhizopus arrhizus [2]): inactive; Activity [3]: inactive; Activity (Cunninghamella [9]): inactive
CCC(C)n1ncn(-c2ccc(N3CCN(c4ccc(OC[C@H]5CO[C@](Cn6cncn6)(c6ccc(Cl)cc6Cl)O5)cc4)CC3)cc2)c1=O (some centres not stated) [ITRACONAZOLE] | 0.5 (≈ 0.709 µM) | 4 (≈ 5.67 µM) | 0.5 (≈ 0.709 µM) | 0.5 (≈ 0.709 µM) | 0.5 (≈ 0.709 µM) | > 8 | inactive | 62 | 50 | 60 | 57 | 0 | 67 | 50 | 100 | 29 | 80 | inactive | inactive | inactive | MIC50 (Cunninghamella [9]): 1 µg/mL (≈ 1.42 µM); MIC50 (Apophysomyces elegans [10]): 0.125 µg/mL (≈ 0.177 µM); Activity [14]: 0%
CC(=O)N1CCN(c2ccc(OCC3COC(Cn4ccnc4)(c4ccc(Cl)cc4Cl)O3)cc2)CC1 (configuration not stated) [KETOCONAZOLE] | 1 (≈ 1.88 µM) | – | – | – | – | – | inactive | 83 | 0 | 0 | 33 | 0 | – | – | – | 0 | – | inactive | inactive | inactive | Activity (Rhizopus arrhizus [2]): inactive; Activity [3]: inactive; Activity (Mucor [4]): inactive; Activity (Cunninghamella [9]): inactive; Activity (Apophysomyces elegans [10]): inactive
CC[C@@H]([C@H](C)O)n1ncn(-c2ccc(N3CCN(c4ccc(OC[C@@H]5CO[C@@](Cn6cncn6)(c6ccc(F)cc6F)C5)cc4)CC3)cc2)c1=O [POSACONAZOLE] | 0.25 (≈ 0.357 µM) | 1 (≈ 1.43 µM) | 0.25 (≈ 0.357 µM) | 0.25 (≈ 0.357 µM) | 0.5 (≈ 0.713 µM) | 2 (≈ 2.85 µM) | inactive | 80 | 64 | 78 | 70 | 0 | 67 | 100 | 100 | 75 | 83 | inactive | inactive | inactive | MIC90 (Rhizopus arrhizus [2]): 1 µg/mL (≈ 1.43 µM); MIC50 (Cunninghamella [9]): 0.5 µg/mL (≈ 0.713 µM); MIC50 (Apophysomyces elegans [10]): 0.03 µg/mL (≈ 0.0428 µM)
C[C@@H](c1ncncc1F)[C@](O)(Cn1cncn1)c1ccc(F)cc1F [VORICONAZOLE] | 8 (≈ 22.9 µM) | > 8 | > 8 | – | > 8 | > 8 | inactive | 5 | 0 | 0 | 0 | 0 | 0 | 0 | 0 | 10 | 100 | inactive | inactive | inactive | Antimicrobial activity [3]: inactive; MIC50 (Cunninghamella [9]): > 8 µg/mL; MIC90 (Cunninghamella [9]): > 8 µg/mL
